Source: ChEMBL document CHEMBL1152250, “Novel and orally active 5-(1,3,4-oxadiazol-2-yl)pyrimidine derivatives as selective FLT3 inhibitors” (Bioorg Med Chem Lett, 2008)

Columns and labels:
[1] = tested on: Liver microsomes; test: Metabolic stability in human liver microsomes assessed as intrinsic clearance; type: ADME, Microsome
Procedure, shortened: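 Pooled human liver microsomes (0.2 mg protein/mL) with test compound at 0.1 or 1 μmol/L, 5 mmol/L NADPH, 100 mmol/L phosphate buffer pH 7.4, 6 mmol/L MgCl2 and 0.1 mmol/L EDTA. Cosolvent was DMSO (0.01 or 0.001 vol%) or methanol (1 vol%). Incubated at 37 °C for a fixed time, n = 1 or 2. Stopped with CH3CN containing internal standard and analysed by LC-MS or LC-MS/MS. Intrinsic clearance calculated from percent remaining.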

[2] = tested on: MOLM-13; test: Antiproliferative activity against human MOLM13 cells after 72 hrs by WST-1 assay; type: functional; details: MOLM-13, 72 h
Procedure, shortened: (§1)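 Cells kept in RPMI1640 with 10% heat-inactivated FBS, 1% penicillin and 1% streptomycin, seeded in 96-well plates and exposed to test compounds for 72 h. Viability read with WST-1 reagent. GI50 is the mean ± SEM of three experiments.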

[3] = biological target: T1, Receptor-type tyrosine-protein kinase FLT3 (Homo sapiens, UniProt P36888); test: Inhibition of GST-tagged FLT3 by ELISA
T1 sequence (P36888 whole entry): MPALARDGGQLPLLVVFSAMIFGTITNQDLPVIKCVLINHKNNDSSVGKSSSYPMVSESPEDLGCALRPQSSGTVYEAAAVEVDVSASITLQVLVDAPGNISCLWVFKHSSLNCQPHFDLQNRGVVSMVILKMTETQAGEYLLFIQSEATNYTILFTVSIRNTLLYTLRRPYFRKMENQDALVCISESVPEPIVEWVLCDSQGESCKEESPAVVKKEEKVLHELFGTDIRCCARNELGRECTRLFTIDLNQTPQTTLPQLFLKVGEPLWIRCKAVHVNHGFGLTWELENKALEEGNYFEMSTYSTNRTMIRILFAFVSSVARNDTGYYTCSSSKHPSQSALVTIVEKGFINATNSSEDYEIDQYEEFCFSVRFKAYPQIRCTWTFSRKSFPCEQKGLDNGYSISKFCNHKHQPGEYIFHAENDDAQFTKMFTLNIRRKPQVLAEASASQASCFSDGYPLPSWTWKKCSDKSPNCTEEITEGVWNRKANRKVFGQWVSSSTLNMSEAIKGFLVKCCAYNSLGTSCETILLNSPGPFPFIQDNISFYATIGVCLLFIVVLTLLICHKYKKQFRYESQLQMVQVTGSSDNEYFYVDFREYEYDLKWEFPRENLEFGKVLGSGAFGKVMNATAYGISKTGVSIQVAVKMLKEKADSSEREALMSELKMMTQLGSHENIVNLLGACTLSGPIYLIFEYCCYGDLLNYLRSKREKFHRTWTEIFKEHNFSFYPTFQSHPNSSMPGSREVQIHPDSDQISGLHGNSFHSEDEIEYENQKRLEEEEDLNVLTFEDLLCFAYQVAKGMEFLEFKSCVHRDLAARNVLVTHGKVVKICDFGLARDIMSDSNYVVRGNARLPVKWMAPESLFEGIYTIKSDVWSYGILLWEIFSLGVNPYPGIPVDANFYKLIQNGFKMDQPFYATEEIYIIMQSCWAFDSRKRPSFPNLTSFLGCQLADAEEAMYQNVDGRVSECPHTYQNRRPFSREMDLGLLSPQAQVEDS

[4] = Antiproliferative activity against human HMC1 cells expressing FLT3-delta599 mutant after 72 hrs by WST-1 assay; type: functional; details: HMC1, 72 h; procedure, shortened: as §1
[5] = Antiproliferative activity against human ML1 cells after 72 hrs by WST-1 assay; type: functional; details: ML1, 72 h; procedure, shortened: as §1
[6] = Antiproliferative activity against human HMC1 cells expressing FLT-D835Y mutant after 72 hrs by WST-1 assay; type: functional; details: HMC1, 72 h; procedure, shortened: as §1
[7] = tested on: MOLM-13; test: Antitumor activity against human MOLM13 cells xenografted in SCID mouse assessed as minimal tumor volume ratio at 50 mg/kg, po bid treated for 5 days measured after 7 days relative to control; type: functional
Procedure, shortened: (§2)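 SCID mice bearing subcutaneous MOLM-13 xenografts, 5 per group, dosed orally b.i.d. for 5 days. […] is the mean tumour volume ratio, treated to control. Regression is the mean tumour volume relative to the initial volume on day 0. Mortality and body weight were also recorded.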

[8] = tested on: Mus musculus; test: Toxicity to human MOLM13 cells xenografted SCID mouse assessed as mortality at 50 mg/kg, po bid after 5 days; type: organism-based, MOLM-13; set-up: dose 50 mg/kg, route oral; details: in vivo, 120 h
Procedure, shortened: (§3)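 MOLM-13 cells implanted subcutaneously in SCID mice. Compound given orally twice daily for 5 days at 50, 100 or 200 mg/kg, alongside an untreated control group. Mortality was scored per dose group, together with tumor volume as treated/control ratio and relative to day-0 volume.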

[9] = tested on: Mus musculus; test: Toxicity to human MOLM13 cells xenografted SCID mouse assessed as body weight loss at 200 mg/kg, po bid after 5 days; type: organism-based, MOLM-13; set-up: dose 200 mg/kg, route oral; details: in vivo, 120 h; procedure, shortened: as §2
[10] = tested on: MOLM-13; test: Antitumor activity against human MOLM13 cells xenografted in po dosed SCID mouse assessed as tumor volume ratio administered bid for 5 days; type: functional, organism-based; procedure, shortened: as §2
[11] = tested on: MOLM-13; test: Antitumor activity against human MOLM13 cells xenografted in po dosed SCID mouse assessed as regression tumor volume ratio administered bid for 5 days; type: functional, organism-based; procedure, shortened: as §2
[12] = tested on: MOLM-13; test: Antitumor activity against human MOLM13 cells xenografted in SCID mouse assessed as minimal tumor volume ratio at 100 mg/kg, po bid treated for 5 days measured after 7 days relative to control; type: functional; procedure, shortened: as §2
[13] = tested on: MOLM-13; test: Antitumor activity against human MOLM13 cells xenografted in SCID mouse assessed as minimal regressive tumor volume ratio at 50 mg/kg, po bid treated for 5 days measured after 7 days relative to control; type: functional; procedure, shortened: as §2
[14] = tested on: MOLM-13; test: Antitumor activity against human MOLM13 cells xenografted in SCID mouse assessed as minimal regressive tumor volume ratio at 100 mg/kg, po bid treated for 5 days measured after 7 days relative to control; type: functional; procedure, shortened: as §2
[15] = tested on: Mus musculus; test: Toxicity to human MOLM13 cells xenografted SCID mouse assessed as mortality at 100 mg/kg, po bid after 5 days; type: organism-based, MOLM-13; set-up: dose 100 mg/kg, route oral; details: in vivo, 120 h; procedure, shortened: as §3

SMILES: FCCCNc1nc(NCCc2ccncc2)ncc1-c1nnc(CN2CCNCC2)o1
- clearance [1]: 0.1 L/h/kg
- GI50 [2]: 99 nM

SMILES: Oc1ccc(CCNc2ncc(-c3nnc(C4CC4)o3)c(Nc3ccccc3)n2)cc1
- clearance [1]: 5.1 L/h/kg
- GI50 [2]: 44 nM

SMILES: CS(=O)(=O)CCNc1nc(NCCc2ccncc2)ncc1-c1nnc(C2CC2)o1
- IC50 [3]: 515 nM
- GI50 [2]: 588 nM

SMILES: Oc1cccc(Nc2nc(NCCc3ccncc3)ncc2-c2nnc(C3CC3)o2)c1
- IC50 [3]: 34 nM
- clearance [1]: 16 L/h/kg
- GI50 [2]: 10 nM

SMILES: CCCNc1nc(NCCc2ccncc2)ncc1-c1nnc(CN2CCN(C(C)=O)CC2)o1
- clearance [1]: 8.2 L/h/kg
- GI50 [2]: 66 nM

SMILES: c1ccc(Nc2nc(NCCc3ccncn3)ncc2-c2nnc(C3CC3)o2)cc1
- clearance [1]: 4.4 L/h/kg
- GI50 [2]: 775 nM

SMILES: Oc1cc(CCNc2ncc(-c3nnc(C4CC4)o3)c(Nc3ccccc3)n2)ccn1
- clearance [1]: 2.5 L/h/kg
- GI50 [2]: 113 nM

SMILES: CCCOc1nc(NCCc2ccncc2)ncc1-c1nnc(CN2CCN(C)CC2)o1
- clearance [1]: 0.7 L/h/kg
- GI50 [2]: 308 nM

SMILES: Cc1cc(CCNc2ncc(-c3nnc(C4CC4)o3)c(Nc3ccccc3)n2)ccn1
- clearance [1]: 22 L/h/kg
- GI50 [2]: 137 nM

SMILES: CCCNc1nc(NCCc2ccncc2)ncc1-c1nnc(CO)o1
- GI50 [4]: 76 nM
- GI50 [5]: 5.96 µM
- clearance [1]: 2.1 L/h/kg
- GI50 [2]: 56 nM
- GI50 [6]: 116 nM

SMILES: c1ccc(Nc2nc(NCCc3ccncc3)ncc2-c2nnc(CN3CCNCC3)o2)cc1
- clearance [1]: 2.3 L/h/kg
- GI50 [2]: 74 nM

SMILES: CCCNc1nc(NCCc2ccncc2)ncc1-c1nnc(CN(C)C)o1
- T/C [7]: 0.45
- Activity [8]: Non-toxic
- clearance [1]: 11 L/h/kg
- GI50 [2]: 73 nM

SMILES: CCCNc1nc(NCCc2ccncc2)ncc1-c1nnc(CN2CCN(CCO)CC2)o1
- clearance [1]: 3 L/h/kg
- GI50 [2]: 57 nM

SMILES: CCCNc1nc(NCCc2ccncc2)ncc1-c1nnc(CN2C[C@@H](C)N[C@@H](C)C2)o1
- clearance [1]: 6.9 L/h/kg
- GI50 [2]: 43 nM

SMILES: COc1cc(CCNc2ncc(-c3nnc(C4CC4)o3)c(Nc3ccccc3)n2)ccn1
- GI50 [2]: 999 nM

SMILES: CNc1nc(NCCc2ccncc2)ncc1-c1nnc(C2CC2)o1
- IC50 [3]: 35 nM
- clearance [1]: 1.2 L/h/kg
- GI50 [2]: 139 nM

SMILES: CN1CCN(Cc2nnc(-c3cnc(NCCc4ccncc4)nc3NCC3CC3)o2)CC1
- clearance [1]: 5.2 L/h/kg
- GI50 [2]: 52 nM

SMILES: CCNc1nc(NCCc2ccncc2)ncc1-c1nnc(CN2CCN(C)CC2)o1
- GI50 [4]: 114 nM
- T/C [7]: 0.24
- Activity [8]: Non-toxic
- GI50 [5]: > 10 µM
- clearance [1]: 2.7 L/h/kg
- Activity [9]: Non-toxic
- GI50 [2]: 102 nM
- GI50 [6]: 63 nM

SMILES: c1cc(CCNc2ncc(-c3nnc(CN4CCNCC4)o3)c(NC3CCC3)n2)ccn1
- clearance [1]: 6.3 L/h/kg
- GI50 [2]: 50 nM

SMILES: CCCNc1nc(NCCc2cccs2)ncc1-c1nnc(C)o1
- IC50 [3]: 373 nM

SMILES: CNc1nc(NCCc2ccncc2)ncc1-c1nnc(CN2CCN(C)CC2)o1
- clearance [1]: 0.1 L/h/kg
- GI50 [2]: 262 nM

SMILES: CCCNc1nc(NCCc2ccncc2)ncc1-c1nnc(CN2CCN(C)CC2)o1
- GI50 [4]: 37 nM
- Activity [8]: Non-toxic
- GI50 [5]: > 10 µM
- clearance [1]: 4.9 L/h/kg
- Activity [9]: Non-toxic
- GI50 [2]: 19 nM
- GI50 [6]: 31 nM

SMILES: Oc1ccc(Nc2nc(NCCc3ccncc3)ncc2-c2nnc(C3CC3)o2)cc1
- IC50 [3]: 4.8 nM
- GI50 [2]: 3.2 nM

SMILES: CC(C)Nc1nc(NCCc2ccncc2)ncc1-c1nnc(CN2CCNCC2)o1
- clearance [1]: 1.5 L/h/kg
- GI50 [2]: 49 nM

SMILES: CCNc1nc(NCCc2ccncc2)ncc1-c1nnc(CN2C[C@@H](C)N[C@@H](C)C2)o1
- Activity [10]: Dose-dependent effect
- Activity [11]: Dose-dependent effect
- GI50 [4]: 74 nM
- T/C [7]: 0.2
- Activity [8]: Non-toxic
- GI50 [5]: > 10 µM
- clearance [1]: 0.8 L/h/kg
- Activity [9]: Non-toxic
- T/C [12]: 0.014
- GI50 [2]: 94 nM
- Ratio [13]: 1.39
- GI50 [6]: 48 nM
- Ratio [14]: 0.12
- Activity [15]: Non-toxic

SMILES: CCCNc1nc(NCCc2ccncc2)ncc1-c1nnc(CN2CCC(N)CC2)o1
- clearance [1]: 3 L/h/kg
- GI50 [2]: 74 nM

SMILES: N#Cc1cc(CCNc2ncc(-c3nnc(C4CC4)o3)c(Nc3ccccc3)n2)ccn1
- GI50 [2]: 10000 nM

SMILES: c1ccc(Nc2nc(NCCc3ccncc3)ncc2-c2nnc(C3CC3)o2)cc1
- IC50 [3]: 47 nM
- clearance [1]: 19 L/h/kg
- GI50 [2]: 40 nM

SMILES: CCCNc1nc(NCCc2ccncc2)ncc1-c1nnc(CN2CCOCC2)o1
- clearance [1]: 10 L/h/kg
- GI50 [2]: 43 nM

SMILES: Nc1ccc(CCNc2ncc(-c3nnc(C4CC4)o3)c(Nc3ccccc3)n2)cc1
- clearance [1]: 4.1 L/h/kg
- GI50 [2]: 287 nM

SMILES: CCCNc1nc(NCCc2ccncc2)ncc1-c1nnc(CNCCN(C)C)o1
- clearance [1]: 3 L/h/kg
- GI50 [2]: 78 nM

SMILES: CCOc1nc(NCCc2ccncc2)ncc1-c1nnc(C2CC2)o1
- IC50 [3]: 80 nM
- clearance [1]: 1.4 L/h/kg
- GI50 [2]: 263 nM

SMILES: [O-][n+]1ccc(CCNc2ncc(-c3nnc(C4CC4)o3)c(Nc3ccccc3)n2)cc1
- clearance [1]: 0.2 L/h/kg
- GI50 [2]: 3610 nM

SMILES: Cc1ccccc1Nc1nc(NCCc2ccncc2)ncc1-c1nnc(C2CC2)o1
- IC50 [3]: 134 nM
- clearance [1]: 13 L/h/kg
- GI50 [2]: 40 nM

SMILES: Cc1ccc(Nc2nc(NCCc3ccncc3)ncc2-c2nnc(C3CC3)o2)cc1
- IC50 [3]: 106 nM
- clearance [1]: 11 L/h/kg
- GI50 [2]: 23 nM

SMILES: OCCNc1nc(NCCc2ccncc2)ncc1-c1nnc(C2CC2)o1
- IC50 [3]: 63 nM
- clearance [1]: 1.2 L/h/kg
- GI50 [2]: 123 nM
